Converted amounts (≈) assume the structure as drawn.
What was measured:
[1] = species: Oryctolagus cuniculus; test: Tested in vitro for antiarrhythmic activity in isolated rabbit atria; assay type: functional; conditions: Heart
Procedure, shortened: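 Atria from New Zealand rabbits in oxygenated Ringer-Locke at 29 °C, paced with 10-ms, 10-V rectangular pulses at rising frequency to find the maximum driven frequency. This was remeasured before and 10, 15 and 20 min after drug addition. Dose-response curves on the same tissue, repeated 3-5 times. EC values by probit.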

[2] = The compound was tested for acute toxicity when given intraperitoneally in mouse; assay type: organism-based; conditions: in vivo, ip
Procedure, shortened: (§1)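 Albino CF1 mice of both sexes, 18-20 g, dosed intraperitoneally; survivors observed for 1 week; ten mice per dose. LD50 derived by probit method, confidence limits at p = 0.05.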

[3] = tested on: Rattus norvegicus; test: Antiarrhythmic activity ( protection against CaCl2 induced ventricular fibrillation ) in anesthetized rat administered intravenously; assay type: functional; conditions: Heart, iv
Procedure, shortened: (§2)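 Sprague-Dawley albino rats, 180-200 g, conscious or urethane-anesthetized (2.8 g/kg sc). Compound given via caudal or portal vein 2 min, or orally 60 min, before rapid iv 8% CaCl2 at 1 mL/kg. Lead II ECG monitored for fibrillation within 10 min. Five to ten rats per dose.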

[4] = The compound was tested for acute toxicity when given intravenously in rat; assay type: organism-based; conditions: in vivo, iv
Procedure, shortened: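 Sprague-Dawley rats of both sexes, 120-140 g, dosed intravenously; survivors observed for 1 week. LD50 derived by probit method, confidence limits at p = 0.05.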

[5] = The compound was tested for acute toxicity when given intraperitoneally in mouse.; assay type: organism-based; conditions: in vivo, ip; procedure, shortened: as §1
[6] = tested on: Rattus norvegicus; test: The compound was tested for activity on heart rate in anesthetized rat when induced through portal vein (ipv) at a dose of 2 mg/kg; assay type: functional
Procedure, shortened: (§3)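 Heart rate in anesthetized rats, given iv (femoral vein) or into the portal vein. Rate recorded a few seconds before drug administration.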

[7] = tested on: Mus musculus; test: Antiarrhythmic activity (protection against aconitine induced ventricular tachycardia) in anesthetized mouse administered through iv.; assay type: functional; conditions: Heart
Procedure, shortened: (§4)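 Albino CF1 mice of both sexes, 20-22 g, pentobarbital-anesthetized (60 mg/kg ip), lead II ECG. Dosing iv (caudal vein) 2 min or orally 60 min before aconitine infusion, 8 µg/mL at 0.32 mL/min for 3 min. ECG read every 10 s. Endpoint is time to initial arrhythmia and to ventricular tachycardia. Ten mice per dose; probit analysis.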

[8] = tested on: Rattus norvegicus; test: Antiarrhythmic activity ( protection against CaCl2 induced ventricular fibrillation ) in conscious rat administered orally (po); assay type: functional; conditions: Heart; procedure, shortened: as §2
[9] = tested on: Rattus norvegicus; test: Antiarrhythmic activity ( protection against CaCl2 induced ventricular fibrillation ) in conscious rat administered intravenously; assay type: functional; conditions: Heart, iv; procedure, shortened: as §2
[10] = tested on: Mus musculus; test: Antiarrhythmic activity (protection against aconitine induced initial arrhythmia) in anesthetized mouse administered through iv.; assay type: functional; conditions: Heart; procedure, shortened: as §4
[11] = tested on: Rattus norvegicus; test: The compound was tested for activity on heart rate in anesthetized rat when induced through femoral vein (iv) at a dose of 1 mg/kg; assay type: functional; procedure, shortened: as §3
[12] = tested on: Rattus norvegicus; test: Antiarrhythmic activity (protection against CaCl2 induced ventricular fibrillation) in anesthetized rat administered through portal vein (ipv); assay type: functional; conditions: Heart; procedure, shortened: as §2
[13] = tested on: Canis familiaris; test: Antiarrhythmic activity ( protection against epinephrine induced ventricular fibrillation ) in post infarcted conscious dog administered iv.; assay type: functional; conditions: Canis lupus familiaris, Heart
[14] = species: Mus musculus; test: The compound was tested for effective concentration (intradermal injection) that caused local anesthesia in 50% of mice by tail-clip method; assay type: functional, organism-based
[15] = tested on: Mus musculus; test: Antiarrhythmic activity ( protection against aconitine induced ventricular tachycardia) in anesthetized mouse administered perorally; assay type: functional; conditions: Heart, po; procedure, shortened: as §4
[16] = tested on: Rattus norvegicus; test: The compound was tested for blood electrolyte K+ in rat serum when induced through femoral vein (iv) at a dose of 5 mg/kg; assay type: functional
Procedure, shortened: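 Sprague-Dawley rats of both sexes, 140-150 g. Serum K+ measured by flame photometry 1 h after iv dosing. Five rats per dose.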

[17] = tested on: Mus musculus; test: Antiarrhythmic activity ( protection against aconitine induced initial arrhythmia ) in anesthetized mouse administered perorally; assay type: functional; conditions: Heart, po; procedure, shortened: as §4
[18] = tested on: Canis familiaris; test: The compound was tested for antiarrhythmic activity in infarcted conscious dog through iv; assay type: functional; conditions: Canis lupus familiaris, Heart
Procedure, shortened: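 Beagle dogs of both sexes, 10-14 kg, coronary ligature under pentobarbital (30 mg/kg iv) with artificial ventilation. Next day, dogs without spontaneous arrhythmia get epinephrine 2-10 µg/kg iv (ear vein). Compound then given iv. ECG at 5-180 min, with epinephrine re-challenge at each time. Maximal ectopic beats/min counted before and after each dose, in 2-4 dogs.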

Row | Structure (SMILES) | EC30 [1] [µg/mL] | LD50 [2] [mg/kg] | ED50 [3] [mg/kg] | LD50 [4] [mg/kg] | LD50 [5] [mg/kg] | further results
1 | CC(=O)/C(=C\c1ccccc1)Oc1ccccc1OCCN1CCCC1 | 3 (≈ 8.54 µM) | 45 | 1 |  |  | 
2 | CC(=O)/C(=C\c1ccccc1)Oc1ccccc1OCCCN1CCCCC1 | 1.6 (≈ 4.22 µM) |  | 0.2 | 6.5 | 62 | 
3 | CCN(CC)CCOc1ccccc1OCC(C)O (stereo not drawn) | 15 (≈ 56.1 µM) | 187 | 7.1 |  |  | 
4 | CC(=O)/C(=C\c1ccccc1)Oc1ccccc1OCC(O)CN1CCN(C)CC1 (stereo not drawn) | 10 (≈ 24.4 µM) |  | 7.5 |  | 175 | 
5 | CCN(CC)CCOc1ccccc1O/C(=C/c1ccccc1)C(C)=O [ZOCAINONE] | 0.7 (≈ 1.98 µM) |  | 0.46 | 8.9 | 72 | Activity [6]: -1%; ED50 [7]: 11 mg/kg; ED50 [8]: 13.6 mg/kg; ED50 [9]: 0.88 mg/kg; ED50 [10]: 7.5 mg/kg; Activity [11]: -15%; ED50 [12]: 2.3 mg/kg; ED50 [13]: 2 mg/kg; EC50 [14]: 0.01 µg/mL (≈ 0.0283 µM); ED50 [15]: 149 mg/kg; Activity [16]: 12%; ED50 [17]: 132 mg/kg; ED50 [18]: 2 mg/kg
6 | CC(=O)/C(=C\c1ccccc1)Oc1ccccc1OCCCN1CCN(C)CC1 | 1.3 (≈ 3.3 µM) |  |  | 23.9 | 125 | 
7 | CCN(CC)CCOc1ccccc1OC(Cc1ccccc1)C(C)O (stereo not drawn) | 2.5 (≈ 6.99 µM) | 85 | 1 |  |  | 
8 | CCN(CC)CCNC(=O)c1ccc(N)cc1 [PROCAINAMIDE] | 45.8 (≈ 195 µM) | 312 | 48.1 | 121 |  | 
9 | C/C=C(/Oc1ccccc1OCCN(CC)CC)C(C)=O | 5 (≈ 17.2 µM) |  | 3 |  | 80 | 
10 | CC(=O)/C(=C\c1ccccc1)Oc1ccccc1OCCCN(C(C)C)C(C)C | 0.32 (≈ 0.809 µM) |  | 0.1 | 11.4 | 60 | 
11 | CC(=O)/C(=C\c1ccccc1)Oc1ccccc1OCCCN(C)C | 3 (≈ 8.84 µM) |  |  | 13.5 | 110 | 
12 | CC(=O)/C(=C\c1ccccc1)Oc1cc(Cl)ccc1OCCN(C(C)C)C(C)C | 2 (≈ 4.81 µM) |  | 0.62 |  | 165 | 
13 | CCN(CC)CCOc1ccccc1OCC(C)=O | 15 (≈ 56.5 µM) | 125 | 7 |  |  | 
14 | CC(=O)/C(=C\c1ccccc1)Oc1ccccc1OCCCNC(C)(C)C | 2.3 (≈ 6.26 µM) |  |  | 12.5 | 63 | 
15 | CCN(CC)CCOc1ccccc1OC(Cc1ccccc1)C(C)=O (stereo not drawn) | 10 (≈ 28.1 µM) | 92 | 0.75 | 11.7 |  | 

Source: ChEMBL document CHEMBL1123881, “Synthesis and antiarrhythmic activity of new 3-[2-(omega-aminoalkoxy)phenoxy]-4-phenyl-3-buten-2-ones and related compounds” (J Med Chem, 1987)
